From ChEMBL document CHEMBL3045116, “Synthesis and biological evaluation of 2-(5-substituted-1-((diethylamino)methyl)-2-oxoindolin-3-ylidene)-N-substituted-hydrazinecarbothioamides” (Med Chem Res, 2013)

Key:
Influenza B virus = assay: Antiviral activity against Influenza B virus infected in MDCK cells assessed as reduction of virus-induced cytopathic effect after 3 days by colorimetric formazan-based MTS assay; format: functional, organism-based; details: 72 h
Summary of the method: (§1)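 Confluent cell monolayers were infected with 100 CCID50 of virus, and serial dilutions of compound were added at the time of infection.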

Influenza A virus = assay: Antiviral activity against Unidentified Influenza A virus (H1N1) infected MDCK cells assessed as reduction of virus-induced cytopathic effect after 3 days by colorimetric formazan-based MTS assay; format: functional, organism-based; details: 72 h; summary of the method: as §1
[1] = (§2) Cytotoxicity against MDCK cells assessed as change in cellular morphology; format: cell-based, Canis lupus familiaris; details: dog, MDCK cells
Summary of the method: (§3)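 Uninfected cells were exposed to compound in parallel with the antiviral cultures. The read-out is the minimum cytotoxic concentration that causes a microscopically detectable alteration of normal cell morphology.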

MDCK = assay: as §2; format: cell-based, Canis lupus familiaris; details: dog, mdck; summary of the method: as §3
Influenza A virus H3N2 = assay: Antiviral activity against Influenza A virus H3N2 infected MDCK cells assessed as reduction of virus-induced cytopathic effect after 3 days by colorimetric formazan-based MTS assay; format: functional, organism-based; details: 72 h; summary of the method: as §1
Salmonella typhi = assay: Antibacterial activity against Salmonella enterica subsp. enterica serovar Typhi assessed as growth inhibition at 50 ug/ml by cup-plate method (reference value: 8 to 10 mm); format: functional; details: read-out: DIZ
Escherichia coli = assay: Antibacterial activity against Escherichia coli assessed as growth inhibition at 50 ug/ml by cup-plate method (reference value: 8 to 10 mm); format: functional; details: read-out: DIZ
Proteus vulgaris = assay: Antibacterial activity against Proteus vulgaris assessed as growth inhibition at 50 ug/ml by cup-plate method (reference value: 8 to 10 mm); format: functional; details: read-out: DIZ
Bacillus subtilis = assay: Antibacterial activity against Bacillus subtilis assessed as growth inhibition at 50 ug/ml by cup-plate method (reference value: 8 to 10 mm); format: functional; details: read-out: DIZ
Klebsiella pneumoniae = assay: Antibacterial activity against Klebsiella pneumoniae assessed as growth inhibition at 50 ug/ml by cup-plate method (reference value: 8 to 10 mm); format: functional; details: read-out: DIZ
Staphylococcus aureus = assay: Antibacterial activity against Staphylococcus aureus assessed as growth inhibition at 50 ug/ml by cup-plate method (reference value: 8 to 10 mm); format: functional; details: read-out: DIZ
Human alphaherpesvirus 2 = assay: Antiviral activity against Human herpesvirus 2 strain G infected human HEL cells assessed as reduction of virus-induced cytopathic effect after 3 days by colorimetric formazan-based MTS assay; format: functional, organism-based; details: Human alphaherpesvirus 2, strain G, 72 h; summary of the method: as §1
Human alphaherpesvirus 1 [2] = assay: Antiviral activity against acyclovir-resistant thymidine kinase negative Human herpesvirus 1 strain KOS infected human HEL cells assessed as reduction of virus-induced cytopathic effect after 3 days by colorimetric formazan-based MTS assay; format: functional, organism-based; details: Human alphaherpesvirus 1, KOS, 72 h; summary of the method: as §1
[3] = system: Vesicular stomatitis virus; assay: Antiviral activity against Vesicular stomatitis virus infected human HEL cells assessed as reduction of virus-induced cytopathic effect after 3 days by colorimetric formazan-based MTS assay; format: functional, organism-based; details: 72 h; summary of the method: as §1
[4] = Cytotoxicity against Homo sapiens (human) HEL cells assessed as change in cellular morphology; format: cell-based
Human alphaherpesvirus 1 [5] = assay: Antiviral activity against Human herpesvirus 1 strain KOS infected human HEL cells assessed as reduction of virus-induced cytopathic effect after 3 days by colorimetric formazan-based MTS assay; format: functional, organism-based; details: Human alphaherpesvirus 1, KOS, 72 h; summary of the method: as §1
Coxsackievirus B4 [6] = assay: Antiviral activity against Human coxsackievirus B4 infected human HeLa cells assessed as reduction of virus-induced cytopathic effect after 3 days by colorimetric formazan-based MTS assay; format: functional, organism-based; details: Enterovirus B, 72 h; summary of the method: as §1
[7] = system: Feline infectious peritonitis virus; assay: Antiviral activity against Feline Infectious peritonitis virus infected cat CRFK cells assessed as reduction of virus-induced cytopathic effect after 3 days by colorimetric formazan-based MTS assay; format: functional, organism-based; details: Alphacoronavirus 1, CRFK, 72 h; summary of the method: as §1
[8] = Inhibition of beta lactamase assessed as increase in time taken for iodine decolorization relative to control; design: concentration or dose not given beside the values; details: concentration not given here
Respirovirus muris = assay: Antiviral activity against Sendai virus infected African green monkey Vero cells assessed as reduction of virus-induced cytopathic effect after 3 days by colorimetric formazan-based MTS assay; format: functional, organism-based; details: 72 h
Felid alphaherpesvirus 1 = assay: Antiviral activity against Felid herpesvirus 1 infected cat CRFK cells assessed as reduction of virus-induced cytopathic effect after 3 days by colorimetric formazan-based MTS assay; format: functional, organism-based; details: Felid alphaherpesvirus 1, CRFK, 72 h
Summary of the method: (§4)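 Cells grown to confluency in 96-well plates ([…], Vero for lines 9–10) were infected with 100 CCID50 of virus, and serial compound dilutions were added at infection. Plates were incubated at 37 °C for 3 days, until complete CPE appeared in untreated virus controls.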

CCRF-CEM = assay: Cytotoxicity against Homo sapiens (human) CEM cells assessed as growth inhibition after 72 hr by coulter counter analysis; format: functional, cell-based
Summary of the method: (§5)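 Cells in growth medium were allowed to proliferate with variable compound amounts at 37 °C in a humidified CO2 atmosphere. Incubation ran 48 h for L1210, 72 h for CEM and 96 h for HeLa. Cells were then counted with a Coulter counter.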

[9] = Cytotoxicity against Chlorocebus aethiops (African green monkey) Vero cells assessed as change in cellular morphology; format: cell-based; details: chlorocebus sabaeus
Coxsackievirus B4 [10] = assay: Antiviral activity against Human coxsackievirus B4 infected African green monkey Vero cells assessed as reduction of virus-induced cytopathic effect after 3 days by colorimetric formazan-based MTS assay; format: functional, organism-based; details: Enterovirus B, 72 h; summary of the method: as §1
[11] = system: Respiratory syncytial virus; assay: Antiviral activity against Respiratory syncytial virus infected human HeLa cells assessed as reduction of virus-induced cytopathic effect after 3 days by colorimetric formazan-based MTS assay; format: functional, organism-based; details: 72 h; summary of the method: as §1
Human respirovirus 3 = assay: Antiviral activity against Human parainfluenza virus 3 infected African green monkey Vero cells assessed as reduction of virus-induced cytopathic effect after 3 days by colorimetric formazan-based MTS assay; format: functional, organism-based; details: Human respirovirus 3, Vero, 72 h; summary of the method: as §4
[12] = Cytotoxicity against Felis catus (cat) CRFK cells assessed as change in cellular morphology; format: cell-based; details: crfk; summary of the method: as §3
Aspergillus niger = assay: Antifungal activity against Aspergillus niger assessed as growth inhibition at 50 ug/ml by cup-plate method (reference value: 8 to 10 mm); format: functional; details: read-out: DIZ
[13] = Inhibition of beta lactamase assessed as time for decolorization of iodine (reference value: 79.5 secs)
[14] = system: Mammalian orthoreovirus 1; assay: Antiviral activity against Mammalian orthoreovirus 1 infected African green monkey Vero cells assessed as reduction of virus-induced cytopathic effect after 3 days by colorimetric formazan-based MTS assay; format: functional, organism-based; details: Mammalian orthoreovirus 1, Vero, 72 h; summary of the method: as §4
[15] = (§6) Cytotoxicity against Homo sapiens (human) HeLa cells assessed as change in cellular morphology; format: cell-based; details: HeLa cells; summary of the method: as §3
HeLa = assay: as §6; format: cell-based; details: hela; summary of the method: as §3
L1210 = assay: Cytotoxicity against Mus musculus (mouse) L1210 cells assessed as growth inhibition after 48 hr by coulter counter analysis; format: functional, cell-based; details: L1210, 48 h; summary of the method: as §5
Vaccinia virus = assay: Antiviral activity against Vaccinia virus infected human HEL cells assessed as reduction of virus-induced cytopathic effect after 3 days by colorimetric formazan-based MTS assay; format: functional, organism-based; details: Orthopoxvirus vaccinia, 72 h; summary of the method: as §1
Punta Toro virus = assay: Antiviral activity against Punta Toro virus infected in African green monkey Vero cells assessed as reduction of virus-induced cytopathic effect after 3 days by colorimetric formazan-based MTS assay; format: functional, organism-based; details: 72 h; summary of the method: as §1
[16] = system: Vesicular stomatitis virus; assay: Antiviral activity against Vesicular stomatitis virus infected human HeLa cells assessed as reduction of virus-induced cytopathic effect after 3 days by colorimetric formazan-based MTS assay; format: functional, organism-based; details: 72 h; summary of the method: as §1
Candida albicans = assay: Antifungal activity against Candida albicans assessed as growth inhibition at 50 ug/ml by cup-plate method (reference value: 8 to 10 mm); format: functional; details: read-out: DIZ

Compound: CC(N)C12CC3CC(CC(C3)C1)C2 (stereo unspecified) [RIMANTADINE]
- EC50 (Influenza B virus): > 100 µM
- EC50 (Influenza A virus): 24.2 µM
- MCC [1]: 500 µM
- CC50 (MDCK): 259 µM
- EC50 (Influenza A virus H3N2): 0.08 µM

Compound: CC1COc2c(N3CCN(C)CC3)c(F)cc3c(=O)c(C(=O)O)cn1c23 (stereo unspecified) [OFLOXACIN]
- zone of inhibition at 50 µg/mL (Salmonella typhi): 31 mm
- zone of inhibition at 50 µg/mL (Escherichia coli): 31 mm
- zone of inhibition at 50 µg/mL (Proteus vulgaris): 31 mm
- zone of inhibition at 50 µg/mL (Bacillus subtilis): 31 mm
- zone of inhibition at 50 µg/mL (Klebsiella pneumoniae): 31 mm
- zone of inhibition at 50 µg/mL (Staphylococcus aureus): 31 mm

Compound: Nc1ccn(C[C@@H](CO)OCP(=O)(O)O)c(=O)n1 [CIDOFOVIR]
- EC50 (Human alphaherpesvirus 2): 1.5 µM
- EC50 (Human alphaherpesvirus 1 [2]): 6 µM
- EC50 [3]: > 250 µM
- MCC [4]: > 250 µM
- EC50 (Human alphaherpesvirus 1 [5]): 5 µM

Compound: CCN(CC)CN1C(=O)/C(=N/NC(=S)Nc2ccccc2)c2cc(Cl)ccc21
- EC50 (Coxsackievirus B4 [6]): > 20 µM
- EC50 [7]: > 4 µM
- inhibition [8]: 49.2%
- EC50 (Respirovirus muris): > 20 µM
- zone of inhibition at 50 µg/mL (Salmonella typhi): 11 mm
- EC50 (Felid alphaherpesvirus 1): > 4 µM
- EC50 (Influenza B virus): > 0.8 µM
- EC50 (Human alphaherpesvirus 2): > 20 µM
- zone of inhibition at 50 µg/mL (Escherichia coli): 11 mm
- IC50 (CCRF-CEM): 40 µM
- EC50 (Human alphaherpesvirus 1 [2]): > 20 µM
- EC50 [3]: > 20 µM
- MCC [9]: 100 µM
- EC50 (Coxsackievirus B4 [10]): > 20 µM
- EC50 (Influenza A virus): > 0.8 µM
- EC50 [11]: > 20 µM
- EC50 (Human respirovirus 3): > 20 µM
- CC50 [12]: 6.9 µM
- zone of inhibition at 50 µg/mL (Aspergillus niger): 11 mm
- MCC [4]: 100 µM
- zone of inhibition at 50 µg/mL (Proteus vulgaris): 21 mm
- MCC [1]: ≥ 0.8 µM
- CC50 (MDCK): 3 µM
- EC50 (Influenza A virus H3N2): > 0.8 µM
- EC50 (Human alphaherpesvirus 1 [5]): > 20 µM
- zone of inhibition at 50 µg/mL (Bacillus subtilis): 11 mm
- TIME [13]: 0.0434 h
- EC50 [14]: > 20 µM
- MCC [15]: ≥ 20 µM
- CC50 (HeLa): 13.5 µM
- IC50 (L1210): 49 µM
- zone of inhibition at 50 µg/mL (Klebsiella pneumoniae): 11 mm
- EC50 (Vaccinia virus): > 20 µM
- EC50 (Punta Toro virus): > 20 µM
- EC50 [16]: > 20 µM
- zone of inhibition at 50 µg/mL (Candida albicans): 21 mm
- zone of inhibition at 50 µg/mL (Staphylococcus aureus): 11 mm

Compound: Nc1ncnc2c1ncn2C[C@H](O)CO [(S)-DHPA]
- EC50 (Coxsackievirus B4 [6]): > 250 µM
- EC50 (Respirovirus muris): > 250 µM
- MCC [9]: > 250 µM
- EC50 (Coxsackievirus B4 [10]): > 250 µM
- EC50 [11]: > 250 µM
- MCC [15]: > 250 µM
- CC50 (HeLa): > 250 µM
- EC50 (Punta Toro virus): > 250 µM
- EC50 [16]: > 250 µM

Compound: Nc1nc2c(ncn2COCCO)c(=O)[nH]1 [ACYCLOVIR]
- EC50 (Human alphaherpesvirus 2): 0.7 µM
- EC50 [3]: > 250 µM
- MCC [4]: > 250 µM
- EC50 (Vaccinia virus): > 250 µM
